# Source: ChEMBL document CHEMBL1132628, “Quinuclidine inhibitors of 2,3-oxidosqualene cyclase-lanosterol synthase: optimization from lipid profiles” (J Med Chem, 1999)
# Target: T1, Lanosterol synthase (Rattus norvegicus, UniProt P48450)
# T1 sequence (P48450 whole entry): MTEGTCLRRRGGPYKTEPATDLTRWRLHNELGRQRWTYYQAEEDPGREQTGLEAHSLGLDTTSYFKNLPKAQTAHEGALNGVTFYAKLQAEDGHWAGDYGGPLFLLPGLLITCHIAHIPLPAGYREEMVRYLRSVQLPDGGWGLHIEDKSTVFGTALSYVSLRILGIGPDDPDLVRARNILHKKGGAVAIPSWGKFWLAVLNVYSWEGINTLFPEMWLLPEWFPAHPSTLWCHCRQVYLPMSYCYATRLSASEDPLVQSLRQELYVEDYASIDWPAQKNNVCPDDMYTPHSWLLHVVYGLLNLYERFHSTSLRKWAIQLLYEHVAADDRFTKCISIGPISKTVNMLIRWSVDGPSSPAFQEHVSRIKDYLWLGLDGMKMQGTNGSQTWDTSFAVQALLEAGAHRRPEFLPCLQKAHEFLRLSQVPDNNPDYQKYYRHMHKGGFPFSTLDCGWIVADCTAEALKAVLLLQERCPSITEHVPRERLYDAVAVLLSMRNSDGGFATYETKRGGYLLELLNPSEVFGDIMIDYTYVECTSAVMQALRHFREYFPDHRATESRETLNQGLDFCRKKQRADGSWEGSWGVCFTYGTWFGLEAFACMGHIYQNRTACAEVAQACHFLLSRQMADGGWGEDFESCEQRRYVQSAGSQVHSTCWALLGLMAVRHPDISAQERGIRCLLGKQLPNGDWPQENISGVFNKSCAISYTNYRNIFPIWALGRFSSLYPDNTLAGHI
# Test: Inhibition of compound was measured on rat microsomal Oxidosqualene-lanosterol cyclase
# Outline: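 Rat liver microsomes diluted in 50 mM phosphate buffer pH 7.4 with tween; compounds from DMSO stocks (10^-4 M, serial tenfold dilutions) preincubated with microsomes 10 min at 37 °C, then cold plus radiolabelled oxidosqualene added, 1 h incubation. Stopped with ethanolic KOH, heated 80 °C 2 h, hexane-extracted; inhibition from radiolabelled product.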
row,Compound,IC50 [µM]
1,C=CCc1cc(CCC(=O)OCC)ccc1C#CC1(O)CN2CCC1CC2 (centres undefined),> 0.1
2,OC1(c2ccc(-c3ccccc3)cc2)CN2CCC1CC2 (centres undefined),> 0.1

# Target: T2, Lanosterol synthase (Rattus norvegicus) (UniProt P48450)
# T2 sequence (whole entry): T1 sequence (P48450 whole entry)
# Test: The in vivo assay of compound for inhibition of cholesterol biosynthesis was measured on Oxidosqualene-lanosterol cyclase of rat at 5 mg/kg
# Type: functional, organism-based
# Parameters: dose 5 mg/kg
# Outline: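 Female rats (130 ± 20 g) on reverse lighting dosed orally in DMSO/HPMC; tritiated mevalonate (2.5 μCi) given 1 h later, rats killed after another 1 h. Liver extracts run on HPLC with radiodetection; peaks assigned against standard sterol intermediates' retention times; cholesterol synthesis inhibition from peak area, plus intermediate selectivity profile.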
row,Compound,inhibition [%]
1,O=C(/C=C1\CN2CCC1CC2)c1ccc(C(=O)c2ccc(Br)cc2)cc1,84
2,O=C(c1ccc(Cl)cc1)c1ccc(OC2CN3CCC2CC3)cc1 (centres undefined),92

# Target: T3, Squalene synthase (Rattus norvegicus, UniProt Q02769)
# T3 sequence (Q02769 whole entry): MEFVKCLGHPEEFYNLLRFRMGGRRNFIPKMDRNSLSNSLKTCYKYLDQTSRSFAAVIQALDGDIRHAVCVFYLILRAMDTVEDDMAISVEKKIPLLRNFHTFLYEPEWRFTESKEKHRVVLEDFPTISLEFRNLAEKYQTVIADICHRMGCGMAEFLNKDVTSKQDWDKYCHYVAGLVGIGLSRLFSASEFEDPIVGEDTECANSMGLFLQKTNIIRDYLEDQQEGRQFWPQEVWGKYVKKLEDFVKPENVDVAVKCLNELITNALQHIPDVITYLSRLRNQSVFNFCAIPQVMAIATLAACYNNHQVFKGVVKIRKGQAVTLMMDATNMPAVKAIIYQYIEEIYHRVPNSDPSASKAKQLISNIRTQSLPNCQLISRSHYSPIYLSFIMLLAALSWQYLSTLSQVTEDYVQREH
# Test: Compound was measured for the inhibition of rat microsomal squalene synthase enzyme
row,Compound,IC50 [µM]
1,C=CCc1cc(CCC(=O)OCC)ccc1C#CC1(O)CN2CCC1CC2 (centres undefined),0.006

# Target: T2, Lanosterol synthase (Rattus norvegicus)
# Test: The in vivo assay of compound for inhibition of cholesterol biosynthesis was measured on Oxidosqualene-lanosterol cyclase of rat at 5 mg/kg
row,Compound,inhibition [%]
1,[O-][S+](c1ccc(Br)cc1)c1ccc(C#CC2(O)CN3CCC2CC3)cc1 (centres undefined),83
2,O=S(=O)(c1ccc(Br)cc1)c1ccc(C#CC2(O)CN3CCC2CC3)cc1 (centres undefined),94
3,Brc1ccccc1SC1CN2CCC1CC2 (centres undefined),< 5
4,Brc1ccc(SC2CN3CCC2CC3)cc1 (centres undefined),47
5,OC1(C#Cc2ccc(Oc3ccc(Br)cc3)cc2)CN2CCC1CC2 (centres undefined),55
6,O=C(c1ccc(C(F)(F)F)cc1)N1CCC(=Cc2ccc(C3=NCCO3)cc2)CC1,98
7,OC1(C#Cc2ccc(Sc3ccc(Br)cc3)cc2)CN2CCC1CC2 (centres undefined),79
8,O=C(c1ccc(Br)cc1)c1ccc(C#CC2(O)CN3CCC2CC3)cc1 (centres undefined),59
9,Brc1cccc(SC2CN3CCC2CC3)c1 (centres undefined),< 5
